One block for each molecule: values may come before it. The source made the active and inactive calls. The calls are words filed in the database; no cut-off is given here.
Columns and labels:
[1] = biological target: T1, Protein cereblon/Estrogen receptor/Cullin-4A (Homo sapiens) (UniProt P03372+Q96SW2+Q13619); test: Protac activity against cereblon/cullin 4A/ERalpha in human MCF7 cells assessed as ERalpha degradation by measuring ER protein/GADPH ratio at 100 nM after 4 hrs by Western blot analysis relative to control; type: cell-based
T1 sequence (P03372 whole entry, looked up): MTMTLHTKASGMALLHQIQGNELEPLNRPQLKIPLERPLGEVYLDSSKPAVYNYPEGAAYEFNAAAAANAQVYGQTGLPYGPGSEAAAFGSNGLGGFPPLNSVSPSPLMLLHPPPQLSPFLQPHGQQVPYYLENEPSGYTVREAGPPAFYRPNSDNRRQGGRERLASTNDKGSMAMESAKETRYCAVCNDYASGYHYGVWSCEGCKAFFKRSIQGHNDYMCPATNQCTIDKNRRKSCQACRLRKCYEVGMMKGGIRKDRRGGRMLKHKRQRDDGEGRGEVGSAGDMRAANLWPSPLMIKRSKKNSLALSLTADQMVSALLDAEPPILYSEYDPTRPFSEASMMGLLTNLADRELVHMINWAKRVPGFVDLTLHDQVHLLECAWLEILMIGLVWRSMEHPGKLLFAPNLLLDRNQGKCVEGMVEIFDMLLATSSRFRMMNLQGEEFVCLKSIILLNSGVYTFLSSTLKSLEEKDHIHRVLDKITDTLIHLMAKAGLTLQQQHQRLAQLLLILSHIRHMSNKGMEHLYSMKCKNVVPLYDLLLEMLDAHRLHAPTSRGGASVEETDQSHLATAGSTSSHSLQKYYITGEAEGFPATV
T1 sequence (Q13619 whole entry, looked up): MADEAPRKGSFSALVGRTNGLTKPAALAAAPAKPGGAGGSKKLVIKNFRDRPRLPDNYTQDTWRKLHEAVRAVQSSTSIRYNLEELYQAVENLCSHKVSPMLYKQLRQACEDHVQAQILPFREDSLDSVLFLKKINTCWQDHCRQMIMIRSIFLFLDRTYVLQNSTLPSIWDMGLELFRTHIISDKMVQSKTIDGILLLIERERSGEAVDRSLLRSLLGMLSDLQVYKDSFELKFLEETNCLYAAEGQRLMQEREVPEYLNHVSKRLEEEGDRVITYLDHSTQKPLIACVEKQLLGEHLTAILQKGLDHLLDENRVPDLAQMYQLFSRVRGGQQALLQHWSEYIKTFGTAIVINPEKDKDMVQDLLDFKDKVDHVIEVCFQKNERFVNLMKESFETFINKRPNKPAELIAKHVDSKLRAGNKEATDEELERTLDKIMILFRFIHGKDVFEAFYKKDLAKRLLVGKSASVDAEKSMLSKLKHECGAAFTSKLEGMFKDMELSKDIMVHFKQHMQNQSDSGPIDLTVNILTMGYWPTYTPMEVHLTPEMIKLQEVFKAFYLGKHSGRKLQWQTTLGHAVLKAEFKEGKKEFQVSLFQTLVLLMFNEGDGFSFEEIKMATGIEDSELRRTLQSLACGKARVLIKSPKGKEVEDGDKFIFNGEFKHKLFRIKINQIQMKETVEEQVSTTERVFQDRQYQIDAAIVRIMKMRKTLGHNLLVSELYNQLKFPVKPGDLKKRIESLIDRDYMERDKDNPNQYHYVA
T1 sequence (Q96SW2 whole entry, looked up): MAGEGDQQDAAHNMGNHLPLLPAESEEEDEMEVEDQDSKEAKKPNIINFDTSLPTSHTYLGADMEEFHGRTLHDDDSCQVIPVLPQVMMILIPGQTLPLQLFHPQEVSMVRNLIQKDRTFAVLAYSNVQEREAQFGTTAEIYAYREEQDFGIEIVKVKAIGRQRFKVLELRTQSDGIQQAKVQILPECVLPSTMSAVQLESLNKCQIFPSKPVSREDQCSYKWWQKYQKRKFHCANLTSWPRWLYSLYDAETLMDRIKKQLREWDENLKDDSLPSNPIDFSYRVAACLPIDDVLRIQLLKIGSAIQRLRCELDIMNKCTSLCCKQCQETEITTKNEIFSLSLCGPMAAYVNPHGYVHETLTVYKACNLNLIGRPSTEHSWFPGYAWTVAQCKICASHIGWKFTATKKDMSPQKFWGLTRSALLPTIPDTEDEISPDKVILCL
Method in brief: (§1)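 MCF-7 cells (DMEM, 10% FBS, passages 3−8) exposed 4 h. Lysed in RIPA with protease inhibitors; equal protein on 10% SDS-PAGE, PVDF, anti-ERα blot. Membranes stripped and reprobed for GAPDH. ERα/GAPDH ratio normalized to DMSO = 100; DC50 from densitometry of the dose series.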

[2] = biological target: T1, Protein cereblon/Estrogen receptor/Cullin-4A (Homo sapiens); test: Protac activity against cereblon/cullin 4A/ERalpha in human MCF7 cells assessed as ERalpha degradation by measuring ER protein/GADPH ratio at 1 nM after 4 hrs by Western blot analysis relative to control; type: cell-based; method in brief: as §1
[3] = biological target: T1, Protein cereblon/Estrogen receptor/Cullin-4A (Homo sapiens); test: Protac activity against cereblon/cullin 4A/ERalpha in human MCF7 cells assessed as ERalpha degradation by measuring ER protein/GADPH ratio at 10 nM after 4 hrs by Western blot analysis relative to control; type: cell-based; method in brief: as §1
[4] = biological target: T1, Protein cereblon/Estrogen receptor/Cullin-4A (Homo sapiens); test: Protac activity against cereblon/cullin 4A/ERalpha in human MCF7 cells assessed as ERalpha degradation by measuring ER protein/GADPH ratio at 1000 nM after 4 hrs by Western blot analysis relative to control; type: cell-based; method in brief: as §1
[5] = biological target: T2, von Hippel-Lindau disease tumor suppressor/Estrogen receptor/Cullin-2 (Homo sapiens, UniProt P03372+P40337+Q13617); test: Protac activity against VHL/cullin2/ERalpha in human MCF7 cells assessed as ERalpha degradation by measuring reduction in ER protein level pre-treated with raloxifene for 2 hrs followed by compound exposure at 30 nM for 4 hrs by Western blot analysis; type: cell-based
T2 sequence (P03372 whole entry, looked up): as the sequence (P03372 whole entry, looked up) above
T2 sequence (P40337 whole entry, looked up): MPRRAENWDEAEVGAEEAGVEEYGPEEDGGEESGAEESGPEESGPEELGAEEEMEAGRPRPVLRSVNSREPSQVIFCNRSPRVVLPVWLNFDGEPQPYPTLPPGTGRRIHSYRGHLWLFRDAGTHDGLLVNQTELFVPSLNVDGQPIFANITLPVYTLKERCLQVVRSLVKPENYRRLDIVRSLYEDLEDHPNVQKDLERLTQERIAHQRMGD
T2 sequence (Q13617 whole entry, looked up): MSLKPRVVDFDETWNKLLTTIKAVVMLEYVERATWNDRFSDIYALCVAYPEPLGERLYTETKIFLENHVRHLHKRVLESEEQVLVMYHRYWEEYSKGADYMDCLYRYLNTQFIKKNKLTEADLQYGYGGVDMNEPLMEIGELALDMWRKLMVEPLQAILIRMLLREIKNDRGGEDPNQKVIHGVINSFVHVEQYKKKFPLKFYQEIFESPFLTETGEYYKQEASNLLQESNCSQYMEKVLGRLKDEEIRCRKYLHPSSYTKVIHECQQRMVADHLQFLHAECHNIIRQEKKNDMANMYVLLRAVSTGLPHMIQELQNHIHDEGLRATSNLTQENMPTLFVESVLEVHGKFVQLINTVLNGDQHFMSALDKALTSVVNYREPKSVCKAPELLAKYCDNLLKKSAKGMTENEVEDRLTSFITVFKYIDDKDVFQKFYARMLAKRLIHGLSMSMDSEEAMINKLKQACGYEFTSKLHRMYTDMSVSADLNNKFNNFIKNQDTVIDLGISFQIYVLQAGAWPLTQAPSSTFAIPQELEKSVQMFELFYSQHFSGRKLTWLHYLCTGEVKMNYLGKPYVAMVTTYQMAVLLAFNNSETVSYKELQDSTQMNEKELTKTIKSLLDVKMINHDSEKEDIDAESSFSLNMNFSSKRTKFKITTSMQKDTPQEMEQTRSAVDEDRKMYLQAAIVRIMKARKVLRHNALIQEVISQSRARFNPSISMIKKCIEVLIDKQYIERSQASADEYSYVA

[6] = biological target: T2, von Hippel-Lindau disease tumor suppressor/Estrogen receptor/Cullin-2; test: Protac activity against VHL/cullin2/ERalpha in human MCF7 cells assessed as ERalpha degradation by measuring ER protein/GADPH ratio at 1 nM after 4 hrs by Western blot analysis relative to control; type: cell-based; method in brief: as §1
[7] = biological target: T2, von Hippel-Lindau disease tumor suppressor/Estrogen receptor/Cullin-2; test: Protac activity against VHL/cullin2/ERalpha in human MCF7 cells assessed as ERalpha degradation by measuring ER protein/GADPH ratio at 10 nM after 4 hrs by Western blot analysis relative to control; type: cell-based; method in brief: as §1
[8] = biological target: T2, von Hippel-Lindau disease tumor suppressor/Estrogen receptor/Cullin-2; test: Protac activity against VHL/cullin2/ERalpha in human MCF7 cells assessed as ERalpha degradation by measuring ER protein/GADPH ratio at 1000 nM after 4 hrs by Western blot analysis relative to control; type: cell-based; method in brief: as §1
[9] = biological target: T2, von Hippel-Lindau disease tumor suppressor/Estrogen receptor/Cullin-2; test: Protac activity against VHL/cullin2/ERalpha in human MCF7 cells assessed as ERalpha degradation by measuring ER protein/GADPH ratio at 100 nM after 4 hrs by Western blot analysis relative to control; type: cell-based; method in brief: as §1
[10] = Binding affinity to His-TEV-tagged VHL (54 to 213 residues) (unknown origin)/Elongin B (1 to 118 residues)/Elongin C (1 to 96 residues) expressed in Escherichia coli BL21(DE3) by FP assay; parameters: species or system Homo sapiens
Method in brief: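 Competitive FP. Tracer is a fluorescent VHL ligand (Kd 2.3 nM). VHL–ElonginB/C complex and tracer each at 5 nM final, preincubated. Compound in DMSO (5 µL into 95 µL) for 60 min at room temperature with shaking. Ex 485/em 530 nm. IC50 by nonlinear regression; Ki from probe KD and protein/probe concentrations. Duplicate, three independent experiments.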

- Ratio [1]: 146
- Ratio [2]: 124
- Ratio [3]: 149
- Ratio [4]: 165
SMILES: CCN(CCOCCOCCOCC#Cc1cccc2c1CN(C1CCC(=O)NC1=O)C2=O)CCOc1ccc(C(=O)c2c(-c3ccc(O)cc3)sc3cc(O)ccc23)cc1 (stereo unspecified)

- IC50 [10]: 0.196 µM
SMILES: CC(=O)N[C@H](C(=O)N1C[C@H](O)C[C@H]1C(=O)N[C@@H](C)c1ccc(-c2scnc2C)cc1)C(C)(C)C

Second part, the molecule before the results:

SMILES: CCN(CCCCCCC#Cc1cccc2c1CN(C1CCC(=O)NC1=O)C2=O)CCOc1ccc(C(=O)c2c(-c3ccc(O)cc3)sc3cc(O)ccc23)cc1 (stereo unspecified)
- Ratio [1]: 160
- Ratio [2]: 143
- Ratio [3]: 135
- Ratio [4]: 174

SMILES: CC(C)C[C@H](NC(=O)[C@H](CCc1ccccc1)NC(=O)CN1CCOCC1)C(=O)N[C@@H](Cc1ccccc1)C(=O)N[C@@H](CC(C)C)C(=O)[C@@]1(C)CO1
- Activity [5]: inactive

SMILES: CCN(CCOCCOCCOCCC(=O)N[C@H](C(=O)N1C[C@H](O)C[C@H]1C(=O)N[C@@H](C)c1ccc(-c2scnc2C)cc1)C(C)(C)C)CCOc1ccc(C(=O)c2c(-c3ccc(O)cc3)sc3cc(O)ccc23)cc1
- Ratio [6]: 101
- Ratio [7]: 0.6
- Ratio [8]: 67
- Ratio [9]: 0.4

SMILES: CC(=O)N[C@H](C(=O)N1C[C@H](O)C[C@H]1C(=O)N[C@@H](C)c1ccc(C(C)(C)C)cc1)C(C)(C)C
- IC50 [10]: 58.9 µM

SMILES: CC(=O)N[C@H](C(=O)N1C[C@H](O)C[C@H]1C(=O)N[C@@H](C)c1ccc(Cl)cc1)C(C)(C)C
- IC50 [10]: 7.87 µM

— ChEMBL document CHEMBL4368943 (J Med Chem, 2019)
